Measured values from ChEMBL document CHEMBL3352384, “Synthesis and biological activity of new salicylanilide N,N-disubstituted carbamates and thiocarbamates” (Bioorg Med Chem, 2014).
≈ marks a conversion by molar mass, not a printed value.

Columns and labels:
Mycobacterium kansasii [1] = assay: Antimycobacterial activity against Mycobacterium kansasii 235/80 assessed as complete growth inhibition after 21 days; format: functional; settings: 235/80, 504 h
Method in brief: (§1)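 Dilutions of M. kansasii inoculum were 10-4 for strain 235/80 and 10-5 for clinical isolate 6509/96. MIC was the lowest concentration giving complete growth inhibition, run in quadruplicate and repeated twice.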

[2] = Selectivity index, ratio of IC50 for human HepG2 cells to MIC for atypical mycobacteria
Method in brief: (§2)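 Selectivity index = HepG2 IC50 / MIC. HepG2 cells (passage 3–4) grown in Eagle's MEM with 10% FBS, L-glutamine and non-essential amino acids. Compounds added from DMSO, eight concentrations in triplicate, tetrazolium-reduction colorimetric read-out. IC50 is the concentration reducing viability to 50% of control; 10% DMSO as 0% viability.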

Mycobacterium avium [3] = assay: Antimycobacterial activity against Isoniazid, rifampicin, ofloxacin and ethambutol-resistant Mycobacterium avium 330/88 assessed as complete growth inhibition after 14 days; format: functional; settings: 330/88, 336 h
Method in brief: (§3)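 M. tuberculosis 331/88 (H37Rv) inoculum diluted 10-3, M. avium 330/88 diluted 10-5. MIC is the lowest concentration giving complete growth inhibition. Isoniazid and p-aminosalicylic acid as references. Quadruplicate, repeated twice.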

HepG2 = assay: Cytotoxicity against human HepG2 cells assessed as reduction in cell viability after 24 hrs by MTS assay; format: cell-based; settings: HepG2, 24 h
Method in brief: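 HepG2 hepatocellular carcinoma cells (passage 3–4) were grown in Eagle's MEM with 10% FBS, 1% L-glutamine and non-essential amino acids. Compounds were added from DMSO at eight concentrations in triplicate, with 10% DMSO as the 0% viability control. Viability was read by tetrazolium salt reduction (CellTiter 96 AQueous One). IC50 is the concentration reducing viability to 50% of control.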

Mycobacterium avium [4] = assay: Antimycobacterial activity against Isoniazid, rifampicin, ofloxacin and ethambutol-resistant Mycobacterium avium 330/88 assessed as complete growth inhibition after 21 days; format: functional; settings: 330/88, 504 h; method in brief: as §3
[5] = Inhibition of Mycobacterium tuberculosis H37Rv isocitrate lyase assessed as glyoxylate phenyl hydrazone formation at 10 uM
Mycobacterium kansasii [6] = assay: Antimycobacterial activity against clinical isolate Mycobacterium kansasii 6509/96 assessed as complete growth inhibition after 7 days; format: functional; settings: 6509/96, 168 h; method in brief: as §1
Mycobacterium kansasii [7] = assay: Antimycobacterial activity against clinical isolate Mycobacterium kansasii 6509/96 assessed as complete growth inhibition after 21 days; format: functional; settings: 6509/96, 504 h; method in brief: as §1
[8] = test system: Mycobacterium tuberculosis; assay: Antimycobacterial activity against Mycobacterium tuberculosis H37Rv 331/88 assessed as complete growth inhibition after 14 days; format: functional; settings: H37Rv 331/88, 336 h; method in brief: as §3
Mycobacterium kansasii [9] = assay: Antimycobacterial activity against clinical isolate Mycobacterium kansasii 6509/96 assessed as complete growth inhibition after 14 days; format: functional; settings: 6509/96, 336 h; method in brief: as §1
Mycobacterium kansasii [10] = assay: Antimycobacterial activity against Mycobacterium kansasii 235/80 assessed as complete growth inhibition after 14 days; format: functional; settings: 235/80, 336 h; method in brief: as §1
[11] = Selectivity index, ratio of IC50 for human HepG2 cells to MIC for Mycobacterium tuberculosis H37Rv; format: toxicity, cell-based; settings: read-out: Selectivity Index
Method in brief: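 Selectivity index = HepG2 IC50 / MIC. HepG2 cells (passage 3–4) grown in Eagle's MEM with 10% FBS, L-glutamine and non-essential amino acids. Compounds added from DMSO, eight concentrations in triplicate, tetrazolium-reduction colorimetric read-out.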

Mycobacterium kansasii [12] = assay: Antimycobacterial activity against Mycobacterium kansasii 235/80 assessed as complete growth inhibition after 7 days; format: functional; settings: 235/80, 168 h; method in brief: as §1
[13] = test system: Mycobacterium tuberculosis; assay: Antimycobacterial activity against Mycobacterium tuberculosis H37Rv 331/88 assessed as complete growth inhibition after 21 days; format: functional; settings: H37Rv 331/88, 504 h; method in brief: as §3
[14] = test system: Trichophyton mentagrophytes; assay: Antimicrobial activity against Trichophyton mentagrophytes 445 after 120 hrs by microdilution method; format: functional; settings: Trichophyton mentagrophytes, 445, 120 h
Method in brief: (§4)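 Broth microdilution in RPMI 1640 with glutamine, with fluconazole and amphotericin B as references. For filamentous fungi, MIC is expressed as the IC50, i.e. the concentration giving 50% growth reduction versus control. Each determination was done twice.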

[15] = Selectivity index, ratio of IC50 for human HepG2 cells to MIC for Trichophyton mentagrophytes 445
[16] = test system: Trichophyton mentagrophytes; assay: Antimicrobial activity against Trichophyton mentagrophytes 445 after 72 hrs by microdilution method; format: functional; settings: Trichophyton mentagrophytes, 445, 72 h; method in brief: as §4
Staphylococcus aureus [17] = assay: Antimicrobial activity against methicillin-resistant Staphylococcus aureus H 5996/08 after 24 hrs by microdilution method; format: functional; settings: H 5996/08, 24 h
Method in brief: (§5)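 Mueller-Hinton broth microdilution; compounds dissolved in DMSO, final concentrations 500 to 0.49 µM. […] Benzylpenicillin and bacitracin as comparators. Each determination done twice.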

[18] = test system: Staphylococcus epidermidis; assay: Antimicrobial activity against Staphylococcus epidermidis H 6966/08 after 48 hrs by microdilution method; format: functional; settings: H 6966/08, 48 h
Method in brief: (§6)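 Broth microdilution in Mueller-Hinton broth, compounds dissolved in DMSO, final concentrations 500 to 0.49 µM. Benzylpenicillin and bacitracin were run as comparators. MIC was taken as 95% (IC95) or greater growth reduction versus control. Each determination was done twice.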

Staphylococcus aureus [19] = assay: Antimicrobial activity against methicillin-resistant Staphylococcus aureus H 5996/08 after 48 hrs by microdilution method; format: functional; settings: H 5996/08, 48 h; method in brief: as §5
Staphylococcus aureus [20] = assay: Antimicrobial activity against Staphylococcus aureus CCM 4516/08 after 48 hrs by microdilution method; format: functional; settings: CCM 4516/08, 48 h; method in brief: as §5
Enterococcus sp. [21] = assay: Antimicrobial activity against Enterococcus sp. J 14365/08 after 48 hrs by microdilution method; format: functional; settings: J 14365/08, 48 h; method in brief: as §6
Enterococcus sp. [22] = assay: Antimicrobial activity against Enterococcus sp. J 14365/08 after 24 hrs by microdilution method; format: functional; settings: J 14365/08, 24 h; method in brief: as §6
[23] = Selectivity index, ratio of IC50 for human HepG2 cells to MIC for methicillin-resistant Staphylococcus aureus H 5996/08; method in brief: as §2
[24] = test system: Staphylococcus epidermidis; assay: Antimicrobial activity against Staphylococcus epidermidis H 6966/08 after 24 hrs by microdilution method; format: functional; settings: H 6966/08, 24 h; method in brief: as §6
Staphylococcus aureus [25] = assay: Antimicrobial activity against Staphylococcus aureus CCM 4516/08 after 24 hrs by microdilution method; format: functional; settings: CCM 4516/08, 24 h; method in brief: as §5

SMILES | MIC (Mycobacterium kansasii [1]) [µM] | Selectivity Index [2] | MIC (Mycobacterium avium [3]) [µM] | IC50 (HepG2) [µM] | MIC (Mycobacterium avium [4]) [µM] | inhibition [5] [%] | MIC (Mycobacterium kansasii [6]) [µM] | MIC (Mycobacterium kansasii [7]) [µM] | MIC [8] [µM] | MIC (Mycobacterium kansasii [9]) [µM] | MIC (Mycobacterium kansasii [10]) [µM] | selectivity ratio [11] | MIC (Mycobacterium kansasii [12]) [µM] | MIC [13] [µM] | also measured
CN(C(=O)Oc1ccc(Cl)cc1C(=O)Nc1ccc(Br)cc1)c1ccccc1 | 125 (≈ 57.5 µg/mL) | <=29.5 | 250 (≈ 115 µg/mL) | 945 | 250 (≈ 115 µg/mL) | 14 | 32 (≈ 14.7 µg/mL) | 125 (≈ 57.5 µg/mL) | 32 (≈ 14.7 µg/mL) | 62.5 (≈ 28.7 µg/mL) | 125 (≈ 57.5 µg/mL) | 29.5 | 32 (≈ 14.7 µg/mL) | 32 (≈ 14.7 µg/mL) | 
OC(Cn1cncn1)(Cn1cncn1)c1ccc(F)cc1F [FLUCONAZOLE] |  |  |  | > 300 |  |  |  |  |  |  |  |  |  |  | MIC [14]: 125 µM (≈ 38.3 µg/mL); Selectivity Index [15]: >2.4; MIC [16]: 7.81 µM (≈ 2.39 µg/mL)
CC1(C)S[C@@H]2[C@H](NC(=O)Cc3ccccc3)C(=O)N2[C@H]1C(=O)O [PENICILLIN G] |  |  |  | > 10000 |  |  |  |  |  |  |  |  |  |  | MIC (Staphylococcus aureus [17]): 62.5 µM (≈ 20.9 µg/mL); MIC [18]: 250 µM (≈ 83.6 µg/mL); MIC (Staphylococcus aureus [19]): 125 µM (≈ 41.8 µg/mL); MIC (Staphylococcus aureus [20]): 0.98 µM (≈ 0.328 µg/mL); MIC (Enterococcus sp. [21]): 15.6 µM (≈ 5.22 µg/mL); MIC (Enterococcus sp. [22]): 7.81 µM (≈ 2.61 µg/mL); Selectivity Index [23]: >10.2; MIC [24]: 250 µM (≈ 83.6 µg/mL); MIC (Staphylococcus aureus [25]): 0.98 µM (≈ 0.328 µg/mL)
CN(C)C(=O)Oc1ccc(Cl)cc1C(=O)Nc1ccc(Br)cc1 | 125 (≈ 49.7 µg/mL) | <=5.5 | 62.5 (≈ 24.9 µg/mL) | 342 | 62.5 (≈ 24.9 µg/mL) | 9 | 62.5 (≈ 24.9 µg/mL) | 62.5 (≈ 24.9 µg/mL) | 16 (≈ 6.36 µg/mL) | 62.5 (≈ 24.9 µg/mL) | 125 (≈ 49.7 µg/mL) | 21.4 | 62.5 (≈ 24.9 µg/mL) | 16 (≈ 6.36 µg/mL) | 
O=C(Nc1ccccc1)c1ccccc1O [SALICYLANILIDE] | 250 (≈ 53.3 µg/mL) | 0.36 | 125 (≈ 26.7 µg/mL) | 89.8 | 250 (≈ 53.3 µg/mL) | 9 | 125 (≈ 26.7 µg/mL) | 250 (≈ 53.3 µg/mL) | 32 (≈ 6.82 µg/mL) | 250 (≈ 53.3 µg/mL) | 250 (≈ 53.3 µg/mL) | 0.7 | 125 (≈ 26.7 µg/mL) | 125 (≈ 26.7 µg/mL) | 
Nc1ccc(C(=O)O)c(O)c1 [AMINOSALICYLIC ACID] | > 1000 | <2.2 | 32 (≈ 4.9 µg/mL) | 2240 | 125 (≈ 19.1 µg/mL) | 10 | 32 (≈ 4.9 µg/mL) | 500 (≈ 76.6 µg/mL) | 62.5 (≈ 9.57 µg/mL) | 125 (≈ 19.1 µg/mL) | 1000 (≈ 153 µg/mL) | 35.8 | 125 (≈ 19.1 µg/mL) | 62.5 (≈ 9.57 µg/mL) | 
